ChEMBL document CHEMBL1287772, “Synthesis and structure-activity relationship of tetrahydropyrazolopyrimidine derivatives--a novel structural class of potent calcium-sensing receptor antagonists” (Bioorg Med Chem, 2010)

What was measured:
[1] = biological target: T1, Extracellular calcium-sensing receptor (Homo sapiens, UniProt P41180); assay: Antagonist activity at CaSR expressed in CHO cells assessed as [35S]-GTPgammaS binding by scintillation counting; type: functional, cell-based
T1 sequence (P41180 whole entry): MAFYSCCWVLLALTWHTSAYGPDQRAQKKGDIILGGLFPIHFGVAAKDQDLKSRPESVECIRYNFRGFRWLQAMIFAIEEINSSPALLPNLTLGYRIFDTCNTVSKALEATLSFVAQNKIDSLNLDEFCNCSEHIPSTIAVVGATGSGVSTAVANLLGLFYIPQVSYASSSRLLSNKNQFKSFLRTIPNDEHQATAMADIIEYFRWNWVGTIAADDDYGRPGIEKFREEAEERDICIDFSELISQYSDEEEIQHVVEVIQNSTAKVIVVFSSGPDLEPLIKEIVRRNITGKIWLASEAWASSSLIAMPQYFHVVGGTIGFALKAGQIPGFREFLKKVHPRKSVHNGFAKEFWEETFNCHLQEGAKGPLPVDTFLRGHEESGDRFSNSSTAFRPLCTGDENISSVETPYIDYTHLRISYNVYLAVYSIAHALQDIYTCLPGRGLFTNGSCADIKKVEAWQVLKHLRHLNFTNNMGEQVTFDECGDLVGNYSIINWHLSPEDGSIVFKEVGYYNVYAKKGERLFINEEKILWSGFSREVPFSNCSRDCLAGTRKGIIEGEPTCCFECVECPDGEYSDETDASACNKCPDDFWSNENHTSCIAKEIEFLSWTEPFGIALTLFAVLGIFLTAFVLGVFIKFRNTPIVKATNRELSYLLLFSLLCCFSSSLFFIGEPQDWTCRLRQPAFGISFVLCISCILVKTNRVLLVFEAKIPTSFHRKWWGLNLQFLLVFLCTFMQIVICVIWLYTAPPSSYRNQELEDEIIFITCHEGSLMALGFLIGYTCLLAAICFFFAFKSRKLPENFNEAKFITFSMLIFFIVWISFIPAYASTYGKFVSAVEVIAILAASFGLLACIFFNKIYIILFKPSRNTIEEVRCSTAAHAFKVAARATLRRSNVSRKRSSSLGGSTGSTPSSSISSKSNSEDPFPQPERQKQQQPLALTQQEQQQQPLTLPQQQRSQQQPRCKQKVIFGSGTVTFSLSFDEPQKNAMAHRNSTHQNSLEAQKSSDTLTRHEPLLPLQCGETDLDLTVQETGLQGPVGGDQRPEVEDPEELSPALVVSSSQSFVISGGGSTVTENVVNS

[2] = Tmax in Crl:CD(SD) rat at 10 mg/kg, po administered with solubilized reagent; type: ADME, organism-based; design: dose 10 mg/kg, route oral; conditions: in vivo
Procedure, shortened: (§1)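 Nonfasted male rats, 8 weeks old, n = 3, single oral dose 10 mg/kg. Blood sampled at 0.25, 0.5, 1, 2, 4, 8 and 24 h and spun to plasma. Plasma deproteinized with acetonitrile, supernatant diluted in 0.01 mol/L ammonium acetate, re-centrifuged, assayed by HPLC. Mean ± SD reported.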

[3] = Mean residence time in Crl:CD(SD) rat at 10 mg/kg, po administered with solubilized reagent; type: ADME, organism-based; design: dose 10 mg/kg, route oral; conditions: in vivo; procedure, shortened: as §1
[4] = Cmax in Crl:CD(SD) rat at 10 mg/kg, po administered with solubilized reagent; type: ADME, organism-based; design: dose 10 mg/kg, route oral; conditions: in vivo; procedure, shortened: as §1
[5] = Tmax in Crl:CD(SD) rat at 10 mg/kg, po administered with 0.5% methylcellulose suspension; type: ADME, organism-based; design: dose 10 mg/kg, route oral; conditions: in vivo; procedure, shortened: as §1
[6] = Mean residence time in Crl:CD(SD) rat at 10 mg/kg, po administered with 0.5% methylcellulose suspension; type: ADME, organism-based; design: dose 10 mg/kg, route oral; conditions: in vivo; procedure, shortened: as §1
[7] = Cmax in Crl:CD(SD) rat at 10 mg/kg, po administered with 0.5% methylcellulose suspension; type: ADME, organism-based; design: dose 10 mg/kg, route oral; conditions: in vivo; procedure, shortened: as §1
[8] = AUC in Crl:CD(SD) rat at 10 mg/kg, po administered with 0.5% methylcellulose suspension; type: ADME, organism-based; design: dose 10 mg/kg, route oral; conditions: in vivo; procedure, shortened: as §1
[9] = AUC in Crl:CD(SD) rat at 10 mg/kg, po administered with solubilized reagent; type: ADME, organism-based; design: dose 10 mg/kg, route oral; conditions: plasma; procedure, shortened: as §1

IC50 [1] | further results | Structure (SMILES)
40 nM |  | O=C(NC12CC3CC(CC(C3)C1)C2)c1cnn2c1N[C@H](c1ccccc1)C[C@@H]2C(F)(F)F
97 nM |  | O=C(OC12CC3CC(CC(C3)C1)C2)c1cnn2c1N[C@H](c1ccccc1)C[C@@H]2C(F)(F)F
> 10000 nM |  | CN1c2c(C(=O)NC34CC5CC(CC(C5)C3)C4)cnn2[C@@H](C(F)(F)F)C[C@H]1c1ccccc1
> 10000 nM |  | O=C(Nc1cnn2c1N[C@H](c1ccccc1)C[C@@H]2C(F)(F)F)C12CC3CC(CC(C3)C1)C2
> 10000 nM |  | FC(F)(F)[C@H]1C[C@@H](c2ccccc2)Nc2c(CNC34CC5CC(CC(C5)C3)C4)cnn21
110 nM |  | O=C(NC12CC3CC(CC(C3)C1)C2)c1cnn2c1N[C@H](c1ccccc1Cl)C[C@@H]2C(F)(F)F
320 nM |  | O=C(NC12CC3CC(CC(C3)C1)C2)c1cnn2c1N[C@H](c1cccc(Cl)c1)C[C@@H]2C(F)(F)F
> 10000 nM |  | O=C(NC12CC3CC(CC(C3)C1)C2)c1cnn2c1N[C@H](c1ccc(Cl)cc1)C[C@@H]2C(F)(F)F
> 10000 nM |  | COc1ccc([C@@H]2C[C@H](C(F)(F)F)n3ncc(C(=O)NC45CC6CC(CC(C6)C4)C5)c3N2)cc1
> 10000 nM |  | CCc1ccc([C@@H]2C[C@H](C(F)(F)F)n3ncc(C(=O)NC45CC6CC(CC(C6)C4)C5)c3N2)cc1
400 nM |  | O=C(NC12CC3CC(CC(C3)C1)C2)c1cnn2c1N[C@H](c1ccco1)C[C@@H]2C(F)(F)F
> 10000 nM |  | O=C(NC12CC3CC(CC(C3)C1)C2)c1cnn2c1N[C@H](c1cccnc1)C[C@@H]2C(F)(F)F
> 10000 nM |  | CC(C)(C)[C@@H]1C[C@H](C(F)(F)F)n2ncc(C(=O)NC34CC5CC(CC(C5)C3)C4)c2N1
700 nM |  | O=C(NC12CC3CC(CC(C3)C1)C2)c1cnn2c1N[C@H](c1ccccc1)C[C@@H]2c1ccccc1
76 nM |  | C[C@H]1C[C@@H](c2ccccc2)Nc2c(C(=O)NC34CC5CC(CC(C5)C3)C4)cnn21
> 10000 nM |  | C[C@@H]1C[C@H](c2ccccc2)n2ncc(C(=O)NC34CC5CC(CC(C5)C3)C4)c2N1
> 10000 nM |  | O=C(NC12CC3CC(CC(C3)C1)C2)c1cnn2c1NCC[C@@H]2C(F)(F)F
5300 nM |  | O=C(NC12CC3CC(CC(C3)C1)C2)c1cnn2c1N[C@H](c1ccccc1)CC2
10 nM | Tmax [2]: 0.67 h; MRT [3]: 4.48 h; Cmax [4]: 237 ng/mL; Tmax [5]: 1.3 h; MRT [6]: 4.65 h; Cmax [7]: 64 ng/mL; AUC [8]: 591 ng·h/mL; AUC [9]: 1270 ng·h/mL | CC1(C)C[C@@H](c2ccccc2)Nc2c(C(=O)NC34CC5CC(CC(C5)C3)C4)cnn21
580 nM |  | CC1(C)C=C(c2ccccc2)Nc2c(C(=O)NC34CC5CC(CC(C5)C3)C4)cnn21
> 10000 nM |  | O=C(NC12CC3CC(CC(C3)C1)C2)c1cnn2c(C(F)(F)F)cc(-c3ccccc3)nc12
